How the values were obtained:
[1] = CT900 plasma pharmacokinetics, noncompartmental analysis; assay type: in vivo, human; settings: Cycle 1 Day 1; for AUC(0-t) / Cmax / clearance / Tmax / Vd: human, plasma, iv
How it was run: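 Test compound was given intravenously, weekly (1–6 mg/m2) or every 2 weeks (2–12 mg/m2). Plasma concentration–time data were analysed noncompartmentally for AUClast, AUC∞, AUC0–24, Cmax, Tmax, t1/2, λz, clearance and Vss. Summaries are geometric mean with CV%, arithmetic mean and median.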

[2] = ref previous unpublished trial Eudra CT 2009-012933-31; cited from earlier work

In the case of C#CCN(c1ccc(C(=O)N[C@@H](CCC(=O)N[C@H](CCC(=O)O)C(=O)O)C(=O)O)cc1)[C@H]1CCc2cc3nc(CO)[nH]c(=O)c3cc21 [CT900, N-[4-[2-propyn-1-yl[(6S)-4,6,7,8-tetrahydro-2-(hydroxymethyl)-4-oxo-3H-cyclopenta [g]quinazolin-6-yl]amino]benzoyl]-l-gamma-glutamyl-D-glutamic acid], the “HL Lambda_z” value ([1]; 1 mg/m^2 i.v., Geometric Mean, N 3) is reported as 6.1 h, the “HL Lambda_z” value ([1]; 1 mg/m^2 i.v., Mean, N 3) is reported as 6.7 h and the “HL Lambda_z” value ([1]; 1 mg/m^2 i.v., Median, N 3) is reported as 7.5 h. The “HL Lambda_z” value ([1]; 1 mg/m^2 i.v., Range, N 3) was 3.2 to 9.4 h, the “HL Lambda_z” value ([1]; 2 mg/m^2 i.v., Geometric Mean, N 4) was 11.8 h and the “HL Lambda_z” value ([1]; 2 mg/m^2 i.v., Mean, N 4) was 12.6 h. For the same molecule, the “HL Lambda_z” value ([1]; 2 mg/m^2 i.v., Median, N 4) was 11.3 h, the “HL Lambda_z” value ([1]; 2 mg/m^2 i.v., Range, N 4) was 7.5 to 20.0 h and the “HL Lambda_z” value ([1]; 6 mg/m^2 i.v., Mean, N 1) was 19.9 h. The “HL Lambda_z” value ([1]; 12 mg/m^2 i.v., Geometric Mean, N 5) was 28.1 h, the “HL Lambda_z” value ([1]; 12 mg/m^2 i.v., Mean, N 5) was 28.7 h and the “HL Lambda_z” value ([1]; 12 mg/m^2 i.v., Median, N 5) was 26.5 h. The “HL Lambda_z” value ([1]; 12 mg/m^2 i.v., Range, N 5) was 23.0 to 41.0 h, the AUC(0-t) ([1]; 1 mg/m2, AUC0-24, 1 mg/m^2 i.v., Mean, N 3) was 1650 ng·h/mL and the AUC(0-t) ([1]; 1 mg/m2, AUC0-24, 1 mg/m^2 i.v., Median, N 3) was 1620 ng·h/mL. For the same molecule, the AUC(0-t) ([1]; 1 mg/m2, AUC0-24, 1 mg/m^2 i.v., Range, N 3) was 1020 to 2330 ng·h/mL, the AUC(0-t) ([1]; 1 mg/m2, AUClast, 1 mg/m^2 i.v., Mean, N 3) was 1650 ng·h/mL and the AUC(0-t) ([1]; 1 mg/m2, AUClast, 1 mg/m^2 i.v., Median, N 3) was 1620 ng·h/mL. It also gave an AUC(0-t) ([1]; 1 mg/m2, AUClast, 1 mg/m^2 i.v., Range, N 3) of 1020 to 2330 ng·h/mL, a Cmax ([1]; 1 mg/m2, C max, 1 mg/m^2 i.v., Mean, N 3) of 402 ng/mL and a Cmax ([1]; 1 mg/m2, C max, 1 mg/m^2 i.v., Median, N 3) of 401 ng/mL. The Cmax ([1]; 1 mg/m2, C max, 1 mg/m^2 i.v., Range, N 3) was 374 to 432 ng/mL, the clearance ([1]; 1 mg/m2, Cl, 1 mg/m^2 i.v., Mean, N 3) was 20.3 mL/min and the clearance ([1]; 1 mg/m2, Cl, 1 mg/m^2 i.v., Median, N 3) was 20.8 mL/min. It also gave a clearance ([1]; 1 mg/m2, Cl, 1 mg/m^2 i.v., Range, N 3) of 10.4 to 29.7 mL/min, a Tmax ([1]; 1 mg/m2, T max, 1 mg/m^2 i.v., Mean, N 3) of 1 h and a Tmax ([1]; 1 mg/m2, T max, 1 mg/m^2 i.v., Median, N 3) of 1 h. The Tmax ([1]; 1 mg/m2, T max, 1 mg/m^2 i.v., Range, N 3) was 1 h, the Vd ([1]; 1 mg/m2, Vss, 1 mg/m^2 i.v., Mean, N 3) was 7.59 L and the Vd ([1]; 1 mg/m2, Vss, 1 mg/m^2 i.v., Median, N 3) was 6.75 L. For the same molecule, the Vd ([1]; 1 mg/m2, Vss, 1 mg/m^2 i.v., Range, N 3) was 6.71 to 9.32 L, the AUC(0-t) ([1]; 2 mg/m2, AUC0-24, 2 mg/m^2 i.v., Mean, N 4) was 4890 ng·h/mL and the AUC(0-t) ([1]; 2 mg/m2, AUC0-24, 2 mg/m^2 i.v., Median, N 4) was 4730 ng·h/mL. It also gave an AUC(0-t) ([1]; 2 mg/m2, AUC0-24, 2 mg/m^2 i.v., Range, N 4) of 2520 to 7590 ng·h/mL, an AUC(0-t) ([1]; 2 mg/m2, AUClast, 2 mg/m^2 i.v., Mean, N 4) of 6860 ng·h/mL and an AUC(0-t) ([1]; 2 mg/m2, AUClast, 2 mg/m^2 i.v., Median, N 4) of 6050 ng·h/mL. The AUC(0-t) ([1]; 2 mg/m2, AUClast, 2 mg/m^2 i.v., Range, N 4) was 2520 to 12800 ng·h/mL, the Cmax ([1]; 2 mg/m2, C max, 2 mg/m^2 i.v., Mean, N 4) was 746 ng/mL and the Cmax ([1]; 2 mg/m2, C max, 2 mg/m^2 i.v., Median, N 4) was 759 ng/mL. It also gave a Cmax ([1]; 2 mg/m2, C max, 2 mg/m^2 i.v., Range, N 4) of 613 to 855 ng/mL, a clearance ([1]; 2 mg/m2, Cl, 2 mg/m^2 i.v., Mean, N 4) of 11.2 mL/min and a clearance ([1]; 2 mg/m2, Cl, 2 mg/m^2 i.v., Median, N 4) of 8.72 mL/min. For the same molecule, the clearance ([1]; 2 mg/m2, Cl, 2 mg/m^2 i.v., Range, N 4) was 4.07 to 23.4 mL/min, the Tmax ([1]; 2 mg/m2, T max, 2 mg/m^2 i.v., Mean, N 4) was 0.9 h and the Tmax ([1]; 2 mg/m2, T max, 2 mg/m^2 i.v., Median, N 4) was 1 h. It also gave a Tmax ([1]; 2 mg/m2, T max, 2 mg/m^2 i.v., Range, N 4) of 0.5 to 1.1 h, a Vd ([1]; 2 mg/m2, Vss, 2 mg/m^2 i.v., Mean, N 4) of 8.52 L and a Vd ([1]; 2 mg/m2, Vss, 2 mg/m^2 i.v., Median, N 4) of 7.41 L. For the same molecule, the Vd ([1]; 2 mg/m2, Vss, 2 mg/m^2 i.v., Range, N 4) was 6.53 to 12.7 L, the AUC(0-t) ([1]; 6 mg/m2, AUC0-24, 6 mg/m^2 i.v., Mean, N 1) was 15100 ng·h/mL and the AUC(0-t) ([1]; 6 mg/m2, AUClast, 6 mg/m^2 i.v., Mean, N 1) was 25600 ng·h/mL. It also gave a Cmax ([1]; 6 mg/m2, C max, 6 mg/m^2 i.v., Mean, N 1) of 2030 ng/mL, a clearance ([1]; 6 mg/m2, Cl, 6 mg/m^2 i.v., Mean, N 1) of 7.67 mL/min and a Tmax ([1]; 6 mg/m2, T max, 6 mg/m^2 i.v., Mean, N 1) of 1 h. It also gave a Vd ([1]; 6 mg/m2, Vss, 6 mg/m^2 i.v., Mean, N 1) of 12 L, an AUC(0-t) ([1]; 12 mg/m2, AUC0-24, 12 mg/m^2 i.v., Geometric Mean, N 5) of 46900 ng·h/mL and an AUC(0-t) ([1]; 12 mg/m2, AUC0-24, 12 mg/m^2 i.v., Mean, N 5) of 47200 ng·h/mL. The AUC(0-t) ([1]; 12 mg/m2, AUC0-24, 12 mg/m^2 i.v., Median, N 5) was 45400 ng·h/mL, the AUC(0-t) ([1]; 12 mg/m2, AUC0-24, 12 mg/m^2 i.v., Range, N 5) was 42300 to 58600 ng·h/mL and the AUC(0-t) ([1]; 12 mg/m2, AUClast, 12 mg/m^2 i.v., Geometric Mean, N 5) was 85900 ng·h/mL. It also gave an AUC(0-t) ([1]; 12 mg/m2, AUClast, 12 mg/m^2 i.v., Mean, N 5) of 87600 ng·h/mL, an AUC(0-t) ([1]; 12 mg/m2, AUClast, 12 mg/m^2 i.v., Median, N 5) of 83500 ng·h/mL and an AUC(0-t) ([1]; 12 mg/m2, AUClast, 12 mg/m^2 i.v., Range, N 5) of 68700 to 123000 ng·h/mL. It also gave a Cmax ([1]; 12 mg/m2, C max, 12 mg/m^2 i.v., Geometric Mean, N 5) of 5100 ng/mL, a Cmax ([1]; 12 mg/m2, C max, 12 mg/m^2 i.v., Mean, N 5) of 5130 ng/mL and a Cmax ([1]; 12 mg/m2, C max, 12 mg/m^2 i.v., Median, N 5) of 4830 ng/mL. For the same molecule, the Cmax ([1]; 12 mg/m2, C max, 12 mg/m^2 i.v., Range, N 5) was 4460 to 6010 ng/mL, the clearance ([1]; 12 mg/m2, Cl, 12 mg/m^2 i.v., Geometric Mean, N 5) was 3.45 mL/min and the clearance ([1]; 12 mg/m2, Cl, 12 mg/m^2 i.v., Mean, N 5) was 3.6 mL/min. The clearance ([1]; 12 mg/m2, Cl, 12 mg/m^2 i.v., Median, N 5) was 3.68 mL/min, the clearance ([1]; 12 mg/m2, Cl, 12 mg/m^2 i.v., Range, N 5) was 2.1 to 5.05 mL/min and the Tmax ([1]; 12 mg/m2, T max, 12 mg/m^2 i.v., Geometric Mean, N 5) was 1 h. The Tmax ([1]; 12 mg/m2, T max, 12 mg/m^2 i.v., Mean, N 5) was 1 h, the Tmax ([1]; 12 mg/m2, T max, 12 mg/m^2 i.v., Median, N 5) was 1 h and the Tmax ([1]; 12 mg/m2, T max, 12 mg/m^2 i.v., Range, N 5) was 1 h. For the same molecule, the Vd ([1]; 12 mg/m2, Vss, 12 mg/m^2 i.v., Geometric Mean, N 5) was 7.59 L, the Vd ([1]; 12 mg/m2, Vss, 12 mg/m^2 i.v., Mean, N 5) was 7.62 L and the Vd ([1]; 12 mg/m2, Vss, 12 mg/m^2 i.v., Median, N 5) was 7.33 L. The Vd ([1]; 12 mg/m2, Vss, 12 mg/m^2 i.v., Range, N 5) was 6.99 to 9.06 L and the “Median cumulative dose at which pulmonary toxicity occurred” value [2] was 162 mg/m^2.

Reference: article PMC9623233 (Clinical Cancer Research, 2022)
